Data set [1] is described as follows: Drug metabolism assessed as GSTpi (unknown origin) mediated compound fluorescence activation at 1 uM in presence of 1 mM Ca2+ by HPLC analysis. Type of data set: ADME. To be noted: human. The procedure, abridged:
(§1)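 Selectivity test: compound (1 µM) with catalytic GSTπ and each analyte in water with 1% (v/v) DMSO at pH 4.0, 37 °C for 0.5 h. Analytes were cations at 1 mM; amino acids, vitamin C, Na2S and GSH at 100 µM. Readout was fluorescence emission spectra (excitation 440 nm, recorded 450–650 nm).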

The test system of data set [2] is HT-29. In words: Antiproliferative activity against human HT-29 cells by MTT assay. Type of data set: functional, cell-based. The procedure, abridged: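 MTT assay. Cells were grown in DMEM/RPMI 1640 with 10% FBS, penicillin and streptomycin at 37 °C under 5% CO2. After a PBS wash, cells got 0.5 mg/mL MTT for 3 h at 37 °C. Formazan was dissolved in DMSO and absorbance read at 570 nm. Inhibition was expressed as a percentage and IC50 calculated. Means ± SD come from three separate experiments.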
On the technique in general: Formazan colour is commonly taken as a measure of viable cells.

In data set [3] the test system is HT-29. In words: Induction of apoptosis in human HT-29 cells at 1 uM incubated for 72 hrs by FITC-AnnexinV/PI staining based flow cytometry relative to control. Type of data set: functional. The method in brief:
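HT29 cells were cultured 12 h, then exposed to compound (0.4, 1.0, 2.5 µM) or vehicle for 72 h. Harvested cells were stained with Annexin V and PI, and apoptotic cell percentages measured by flow cytometry. Means ± SD come from three separate experiments.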
(In general: In flow cytometry, cells or beads pass a laser one at a time.)

Data set [4] can be described thus: Drug metabolism assessed as GSTpi (unknown origin) mediated compound fluorescence activation at 1 uM in presence of 1 mM Al3+ by HPLC analysis. Type of data set: ADME. To be noted: human. The procedure, abridged: as §1
The nature of data set [5]: Drug localization in tumor of intra-operative mouse xenografted with human HT-29/Luc cells at 40 mg/kg, iv measured after 1 hrs post dose by fluorescence imaging assay. The data set is classed as ADME, organism-based, Neoplasm. The settings on record: in vivo. The procedure, abridged: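 Mice carrying subcutaneous HT29 tumours (1×10^6 cells, grown 3–4 weeks) received 40 mg/kg iv. They were imaged under 1% pentobarbital at 0, 1, 2, 4, 8 and 24 h post-injection (465 nm excitation filter, GFP emission filter). Excised tumours and major organs were then imaged ex vivo.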
(In general: Xenograft models place foreign cells or tissue in a host animal.)

Data set [6] in a line: Toxicity in ICR mouse assessed as induction of animal death at 240 to 585.9 mg/kg, ip measured after 1 hr. The data set is classed as organism-based. The settings on record: in vivo. The procedure, abridged: (§2)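 Female ICR mice, randomised, n = 10 per group. Single intraperitoneal dose of 240.0, 300.0, 375.0, 468.8 or 585.9 mg/kg, or vehicle. Deaths recorded at 1 h, 4 h, days 1–4 and days 5–14. Body weight, drinking, eating and activity observed over 14 days. Survival percentage taken on day 14; LD50 derived from the dose–mortality data.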

Data set [7] can be described thus: Drug metabolism assessed as GSTpi (unknown origin) mediated compound fluorescence activation at 1 uM in presence of 1 mM Na+ by HPLC analysis. The data set is classed as ADME. The settings on record: human. The procedure, abridged: as §1
Data set [8] can be described thus: Toxicity in ICR mouse assessed as induction of animal survival rate at 468.8 mg/kg, ip measured after 14 days. Type of data set: organism-based. To be noted: in vivo. The method in brief: as §2
Data set [9] in a line: Toxicity in ICR mouse assessed as induction of animal death at 240 to 375 mg/kg, ip measured after 3 days. The data set is classed as organism-based. To be noted: in vivo, 72 h. The method in brief: as §2
Data set [10] can be described thus: Drug metabolism assessed as GSTpi (unknown origin) mediated compound fluorescence activation at 1 uM in presence of 50 uM […] by HPLC analysis. To be noted: human. The data set is classed as ADME.
Data set [11] in a line: Toxicity in ICR mouse assessed as induction of animal death at 240 to 300 mg/kg, ip measured after 2 days. The data set is classed as organism-based. The settings on record: in vivo, 48 h. The procedure, abridged: as §2
Data set [12] can be described thus: Drug metabolism assessed as GSTpi (unknown origin) mediated compound fluorescence activation at 1 uM in presence of 100 uM cysteine by HPLC analysis. The data set is classed as ADME. To be noted: human. The method in brief: as §1
Data set [13] is described as follows: Toxicity in ICR mouse assessed as induction of animal death at 240 to 375 mg/kg, ip measured after 1 day. Type of data set: organism-based. To be noted: in vivo, 24 h. The method in brief:
as §2

The nature of data set [14]: Toxicity in ICR mouse assessed as induction of animal death at 240 to 468.8 mg/kg, ip measured after 5 to 14 days. The settings on record: in vivo. Type of data set: organism-based. The procedure, abridged: as §2
The subject of data set [15] is HT-29. Briefly: Induction of apoptosis in human HT-29 cells assessed as increase in cleaved PARP protein level incubated for 72 hrs by Western blot analysis. The data set is classed as functional, cell-based. The method in brief:
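HT29 cells (1.5×10^5/mL) were treated for 72 h and lysed. Lysate (0.05 mg/lane) was run on 12% SDS-PAGE and transferred to nitrocellulose. After blocking in 5% non-fat milk, blots were probed for Bax, Bcl-2, cleaved caspase-3, cleaved PARP, LC3, p62 and beclin-1. Levels were normalised to β-actin, and means ± SD taken from three independent assays.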

By IC50 is commonly meant the concentration needed to halve the response being measured. Take `COc1cc(-c2nc(NC(=O)OCC3=CCCCC3=O)cc3c2[nH]c2ccccc23)cc(OC)c1OC`: the Drug metabolism entry in data set [1], in data set [4], in data set [7], in data set [10] and in data set [12] was “Metabolite_Notdetected” throughout. In data set [2], this compound showed an IC50 of 920 nM. Also, the Activity in [3] is reported as 36.8%; in [6], “Non-Toxic”; in data set [9], “Non-Toxic”; in data set [11], “Non-Toxic”; in data set [13] it was “Non-Toxic”; in data set [14] it was “Non-Toxic”. For the same compound, the Activity result in data set [15] is “Dose-dependent effect”. In [5], the Drug uptake entry is “Active”. Besides, in [8], the survival at 336 h was determined as 40%.

The values above are taken from ChEMBL document CHEMBL4622976, “Development of pH/Glutathione-Responsive Theranostic Agents Activated by Glutathione S-Transferase π for Human Colon Cancer” (J Med Chem, 2020).
